Values after ≈ are worked out from the molar mass of the structure shown.
How the values were obtained:
[1] = system: Mycobacterium tuberculosis; experiment: Antitubercular activity against Mycobacterium tuberculosis H37Rv assessed as inhibition of colony formation at 250 ug/mL after 2 to 4 weeks by Lowensteine-Jensen method relative to control; assay type: functional
Vibrio cholerae = experiment: Antibacterial activity against Vibrio cholerae MTCC 3906 assessed as growth inhibition after 24 to 48 hrs by broth microdilution method; assay type: functional
Streptococcus pneumoniae = experiment: Antibacterial activity against Streptococcus pneumoniae MTCC 1936 assessed as growth inhibition after 24 to 48 hrs by broth microdilution method; assay type: functional
Outline: (§1)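 Bacteria were grown in Mueller-Hinton broth with inoculum adjusted to 10⁸ CFU mL⁻¹ by turbidity. Compounds were serially diluted in 2% aqueous DMSO and incubated at 37 °C overnight. Growth was checked by subculture at 24 and 48 h. MIC was taken as the highest dilution with no turbidity after spot subculture.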

Plasmodium falciparum = experiment: Antimalarial activity against chloroquine/quinine sensitive Plasmodium falciparum assessed as parasite growth inhibition after 48 hrs; assay type: functional, organism-based
Salmonella typhi = experiment: Antibacterial activity against Salmonella typhi MTCC 98 assessed as growth inhibition after 24 to 48 hrs by broth microdilution method; assay type: functional, Salmonella enterica subsp. enterica serovar Typhi; settings: Salmonella enterica
Candida albicans = experiment: Antifungal activity against Candida albicans MTCC 227 assessed as growth inhibition after 24 to 48 hrs by broth microdilution method; assay type: functional
Outline: (§2)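 Fungal nutrition used Sabouraud Dextrose broth with inoculum at 10⁸ CFU mL⁻¹ by turbidity. Serial compound dilutions were made in 2% DMSO in water. Growth was noted on subculture after 24 and 48 h. MIC was taken as the highest dilution preventing visible turbidity after spot subculture.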

Escherichia coli = experiment: Antibacterial activity against Escherichia coli MTCC 443 assessed as growth inhibition after 24 to 48 hrs by broth microdilution method; assay type: functional; outline: as §1
Clostridium tetani = experiment: Antibacterial activity against Clostridium tetani MTCC 449 assessed as growth inhibition after 24 to 48 hrs by broth microdilution method; assay type: functional
Bacillus subtilis = experiment: Antibacterial activity against Bacillus subtilis MTCC 441 assessed as growth inhibition after 24 to 48 hrs by broth microdilution method; assay type: functional; outline: as §1
[2] = system: Mycobacterium tuberculosis; experiment: Antitubercular activity against Mycobacterium tuberculosis H37Rv assessed as inhibition of colony formation at 100 ug/mL after 2 to 4 weeks by Lowensteine-Jensen method relative to control; assay type: functional
Aspergillus fumigatus = experiment: Antifungal activity against Aspergillus fumigatus MTCC 3008 assessed as growth inhibition after 24 to 48 hrs by broth microdilution method; assay type: functional; outline: as §2

Cc1ccc(N2C(N)=C(C(N)=O)C(c3c(C)nn(-c4ccccc4)c3-n3ccnc3)C3=C2CC(C)(C)CC3=O)cc1 (stereo unspecified)
inhibition at 250 µg/mL [1]: 35%
MIC (Vibrio cholerae): 250 µg/mL (≈ 456 µM)
MIC (Streptococcus pneumoniae): 250 µg/mL (≈ 456 µM)
IC50 (Plasmodium falciparum): 1.02 µg/mL (≈ 1.87 µM)
MIC (Salmonella typhi): 200 µg/mL (≈ 365 µM)
MIC (Candida albicans): > 1000 µg/mL
MIC (Escherichia coli): 200 µg/mL (≈ 365 µM)
MIC (Clostridium tetani): 200 µg/mL (≈ 365 µM)
MIC (Bacillus subtilis): 250 µg/mL (≈ 456 µM)
inhibition at 100 µg/mL [2]: 30%
MIC (Aspergillus fumigatus): 250 µg/mL (≈ 456 µM)

Cc1nn(-c2ccccc2)c(-n2ccnc2)c1C1C(C(N)=O)=C(N)N(c2ccc(O)cc2)C2=C1C(=O)CC(C)(C)C2 (stereo unspecified)
inhibition at 250 µg/mL [1]: 70%
MIC (Vibrio cholerae): 250 µg/mL (≈ 455 µM)
MIC (Streptococcus pneumoniae): 250 µg/mL (≈ 455 µM)
IC50 (Plasmodium falciparum): 0.057 µg/mL (≈ 0.104 µM)
MIC (Salmonella typhi): 125 µg/mL (≈ 227 µM)
MIC (Candida albicans): 500 µg/mL (≈ 910 µM)
MIC (Escherichia coli): 250 µg/mL (≈ 455 µM)
MIC (Clostridium tetani): 250 µg/mL (≈ 455 µM)
MIC (Bacillus subtilis): 200 µg/mL (≈ 364 µM)
inhibition at 100 µg/mL [2]: 61%
MIC (Aspergillus fumigatus): 1000 µg/mL (≈ 1820 µM)

CCOC(=O)C1=C(N)N(c2ccc(C)cc2)C2=C(C(=O)CC(C)(C)C2)C1c1c(C)nn(-c2ccccc2)c1-n1ccnc1 (stereo unspecified)
inhibition at 250 µg/mL [1]: 12%
MIC (Vibrio cholerae): 100 µg/mL (≈ 173 µM)
MIC (Streptococcus pneumoniae): 100 µg/mL (≈ 173 µM)
IC50 (Plasmodium falciparum): 1.79 µg/mL (≈ 3.1 µM)
MIC (Salmonella typhi): 100 µg/mL (≈ 173 µM)
MIC (Candida albicans): 1000 µg/mL (≈ 1730 µM)
MIC (Escherichia coli): 125 µg/mL (≈ 217 µM)
MIC (Clostridium tetani): 250 µg/mL (≈ 434 µM)
MIC (Bacillus subtilis): 250 µg/mL (≈ 434 µM)
inhibition at 100 µg/mL [2]: 6%
MIC (Aspergillus fumigatus): > 1000 µg/mL

Cc1nn(-c2ccccc2)c(-n2ccnc2)c1C1C(C#N)=C(N)N(c2ccc(Cl)cc2)C2=C1C(=O)CC(C)(C)C2 (stereo unspecified)
inhibition at 250 µg/mL [1]: 84%
MIC (Vibrio cholerae): 250 µg/mL (≈ 454 µM)
MIC (Streptococcus pneumoniae): 125 µg/mL (≈ 227 µM)
IC50 (Plasmodium falciparum): 0.073 µg/mL (≈ 0.133 µM)
MIC (Salmonella typhi): 500 µg/mL (≈ 909 µM)
MIC (Candida albicans): > 1000 µg/mL
MIC (Escherichia coli): 500 µg/mL (≈ 909 µM)
MIC (Clostridium tetani): 125 µg/mL (≈ 227 µM)
MIC (Bacillus subtilis): 200 µg/mL (≈ 364 µM)
inhibition at 100 µg/mL [2]: 76%
MIC (Aspergillus fumigatus): 500 µg/mL (≈ 909 µM)

COc1ccc(N2C(N)=C(C#N)C(c3c(C)nn(-c4ccccc4)c3-n3ccnc3)C3=C2CC(C)(C)CC3=O)cc1 (stereo unspecified)
inhibition at 250 µg/mL [1]: 91%
MIC (Vibrio cholerae): 250 µg/mL (≈ 458 µM)
MIC (Streptococcus pneumoniae): 100 µg/mL (≈ 183 µM)
IC50 (Plasmodium falciparum): 0.086 µg/mL (≈ 0.158 µM)
MIC (Salmonella typhi): 100 µg/mL (≈ 183 µM)
MIC (Candida albicans): 1000 µg/mL (≈ 1830 µM)
MIC (Escherichia coli): 200 µg/mL (≈ 367 µM)
MIC (Clostridium tetani): 100 µg/mL (≈ 183 µM)
MIC (Bacillus subtilis): 125 µg/mL (≈ 229 µM)
inhibition at 100 µg/mL [2]: 88%
MIC (Aspergillus fumigatus): 500 µg/mL (≈ 916 µM)

COC1=CC(=O)C[C@@H](C)[C@]12Oc1c(Cl)c(OC)cc(OC)c1C2=O [GRISEOFULVIN]
MIC (Candida albicans): 100 µg/mL (≈ 283 µM)
MIC (Aspergillus fumigatus): 100 µg/mL (≈ 283 µM)

Cc1nn(-c2ccccc2)c(-n2ccnc2)c1C1C(C(N)=O)=C(N)N(c2ccc(Cl)cc2)C2=C1C(=O)CC(C)(C)C2 (stereo unspecified)
inhibition at 250 µg/mL [1]: 75%
MIC (Vibrio cholerae): 500 µg/mL (≈ 880 µM)
MIC (Streptococcus pneumoniae): 200 µg/mL (≈ 352 µM)
IC50 (Plasmodium falciparum): 0.059 µg/mL (≈ 0.104 µM)
MIC (Salmonella typhi): 250 µg/mL (≈ 440 µM)
MIC (Candida albicans): 250 µg/mL (≈ 440 µM)
MIC (Escherichia coli): 250 µg/mL (≈ 440 µM)
MIC (Clostridium tetani): 200 µg/mL (≈ 352 µM)
MIC (Bacillus subtilis): 200 µg/mL (≈ 352 µM)
inhibition at 100 µg/mL [2]: 66%
MIC (Aspergillus fumigatus): 1000 µg/mL (≈ 1760 µM)

CCOC(=O)C1=C(N)N(c2ccc(OC)cc2)C2=C(C(=O)CC(C)(C)C2)C1c1c(C)nn(-c2ccccc2)c1-n1ccnc1 (stereo unspecified)
inhibition at 250 µg/mL [1]: 25%
MIC (Vibrio cholerae): 250 µg/mL (≈ 422 µM)
MIC (Streptococcus pneumoniae): 100 µg/mL (≈ 169 µM)
IC50 (Plasmodium falciparum): 1.49 µg/mL (≈ 2.51 µM)
MIC (Salmonella typhi): 200 µg/mL (≈ 337 µM)
MIC (Candida albicans): 1000 µg/mL (≈ 1690 µM)
MIC (Escherichia coli): 100 µg/mL (≈ 169 µM)
MIC (Clostridium tetani): 250 µg/mL (≈ 422 µM)
MIC (Bacillus subtilis): 125 µg/mL (≈ 211 µM)
inhibition at 100 µg/mL [2]: 20%
MIC (Aspergillus fumigatus): 1000 µg/mL (≈ 1690 µM)

CCOC(=O)C1=C(N)N(c2ccc(O)cc2)C2=C(C(=O)CC(C)(C)C2)C1c1c(C)nn(-c2ccccc2)c1-n1ccnc1 (stereo unspecified)
inhibition at 250 µg/mL [1]: 20%
MIC (Vibrio cholerae): 200 µg/mL (≈ 346 µM)
MIC (Streptococcus pneumoniae): 250 µg/mL (≈ 432 µM)
IC50 (Plasmodium falciparum): 0.096 µg/mL (≈ 0.166 µM)
MIC (Salmonella typhi): 200 µg/mL (≈ 346 µM)
MIC (Candida albicans): 500 µg/mL (≈ 864 µM)
MIC (Escherichia coli): 200 µg/mL (≈ 346 µM)
MIC (Clostridium tetani): 200 µg/mL (≈ 346 µM)
MIC (Bacillus subtilis): 62.5 µg/mL (≈ 108 µM)
inhibition at 100 µg/mL [2]: 12%
MIC (Aspergillus fumigatus): > 1000 µg/mL

C=C[C@H]1CN2CC[C@H]1C[C@H]2[C@H](O)c1ccnc2ccc(OC)cc12 [QUININE]
IC50 (Plasmodium falciparum): 0.268 µg/mL (≈ 0.826 µM)

Cc1nn(-c2ccccc2)c(-n2ccnc2)c1C1C(C#N)=C(N)N(c2ccccc2)C2=C1C(=O)CC(C)(C)C2 (stereo unspecified)
inhibition at 250 µg/mL [1]: 33%
MIC (Vibrio cholerae): 100 µg/mL (≈ 194 µM)
MIC (Streptococcus pneumoniae): 500 µg/mL (≈ 970 µM)
IC50 (Plasmodium falciparum): 1.08 µg/mL (≈ 2.1 µM)
MIC (Salmonella typhi): 125 µg/mL (≈ 242 µM)
MIC (Candida albicans): 1000 µg/mL (≈ 1940 µM)
MIC (Escherichia coli): 100 µg/mL (≈ 194 µM)
MIC (Clostridium tetani): 500 µg/mL (≈ 970 µM)
MIC (Bacillus subtilis): 250 µg/mL (≈ 485 µM)
inhibition at 100 µg/mL [2]: 28%
MIC (Aspergillus fumigatus): 500 µg/mL (≈ 970 µM)

Cc1ccc(N2C(N)=C(C#N)C(c3c(C)nn(-c4ccccc4)c3-n3ccnc3)C3=C2CC(C)(C)CC3=O)cc1 (stereo unspecified)
inhibition at 250 µg/mL [1]: 90%
MIC (Vibrio cholerae): 250 µg/mL (≈ 472 µM)
MIC (Streptococcus pneumoniae): 125 µg/mL (≈ 236 µM)
IC50 (Plasmodium falciparum): 1.07 µg/mL (≈ 2.03 µM)
MIC (Salmonella typhi): 62.5 µg/mL (≈ 118 µM)
MIC (Candida albicans): 1000 µg/mL (≈ 1890 µM)
MIC (Escherichia coli): 200 µg/mL (≈ 378 µM)
MIC (Clostridium tetani): 100 µg/mL (≈ 189 µM)
MIC (Bacillus subtilis): 100 µg/mL (≈ 189 µM)
inhibition at 100 µg/mL [2]: 80%
MIC (Aspergillus fumigatus): 1000 µg/mL (≈ 1890 µM)

O=C(O)c1cn(C2CC2)c2cc(N3CCNCC3)c(F)cc2c1=O [CIPROFLOXACIN]
MIC (Vibrio cholerae): 50 µg/mL (≈ 151 µM)
MIC (Salmonella typhi): 10 µg/mL (≈ 30.2 µM)
MIC (Bacillus subtilis): 100 µg/mL (≈ 302 µM)

— ChEMBL document CHEMBL3232885, “Synthesis, characterization and pharmacological screening of some novel 5-imidazopyrazole incorporated polyhydroquinoline derivatives” (Eur J Med Chem, 2014)
